In this series the test system is MS2 coat protein. In words: apparent Kd, MS2 coat protein; higher = weaker binding; RNA-MaP array; FMN 200 µM where present. The method, boiled down: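 Apparent Kd: the median of filtered binding-curve fits from single clusters. Designs were transcribed on Illumina sequencing-chip clusters by stalled E. coli RNA polymerase and titrated with SNAP-549-labelled MS2 coat protein from 0.7 or 1.5 nM, doubling to 3 µM, in 100 mM Tris-HCl pH 7.5, 80 mM KCl, 4 mM MgCl2, BSA, DTT, yeast tRNA and Tween-20. Each series ran without and then with constant ligand, and green signal was normalised to red-channel RNA signal and control-cluster median Fmax.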

[1] abbreviates: designed as: OFF switch for flavin mononucleotide, no ligand.
The mark [2] stands for this setting: ligand present: flavin mononucleotide, designed as: OFF switch for flavin mononucleotide.
Where [3] appears, read: designed as: ON switch for flavin mononucleotide, no ligand.
[4] abbreviates: ligand present: flavin mononucleotide, designed as: ON switch for flavin mononucleotide.

The source of these data is the EternaBench riboswitch data.

One may read the apparent Kd as the concentration giving half-maximal binding under the conditions of the assay. “UUAAAUAGUGUGAGGAUAUGCUGGUCCUUGGAUCAGCAGAAGGCACAUGAGGAUCACCCAUGUAGUUAAUUUUA”: the “apparent Kd” value runs as follows: under setting [1], 0.0399 µM; under setting [2], 0.253 µM.
The corresponding values for “GUGAAGUAAGGAUAUACAUGAGGAUCACCCAUGUGGAGGAAGGUGAUGGGAGUAGGUAGUAGAAGGUACGAGGA” are 0.14 µM and 0.128 µM.
The corresponding values for “UCUUACGGAGGAUAUACAUGAGGAUCACCCAUGUAUGGUACGUUGGCUCUACCUUAUAGUAGAAGGCCGGAAGG” are 0.037 µM and 0.233 µM.
The corresponding values for “AUAUCUAUAUCAGGAUAUGGACAGGCCUGUCCGUAUUGAGACAGUAACAUGAGGAUCACCCAUGUCCAGAAGGGAUCGAUGUAU” are 0.048 µM and 0.0402 µM.
As to “UUUUCGAACCGAGGAUAUCCUUAUAAGAAACAUGAGGAUCACCCAUGUAAAGGGAAUUAUUUGUAGGAGAAGGCGGAUUUUGUU”, the “apparent Kd” value is, setting by setting: under setting [3], 0.0444 µM; under setting [4], 0.0299 µM.
For “GCGAUUUUGUAGAAGGUACGUUAUAAGACAAUGUAAGGAUAUACUGACAUGAGGAUCACCCAUGUAUAAAUAGUUAACAGUCGC”, in that order: 0.00889 µM and 0.00668 µM.
Turning to “UCAUAUAUACAAGGAUAUCAAUGAUUUAUAGAUCCUACAUGAGGAUCACCCAUGUUUUUAUAUUUUGAGAAGGUGUAGUGUCUU”, the “apparent Kd” value was 0.214 µM under setting [3] and 0.333 µM under setting [4].
As for “AUUUGACACGUAGGAUAUCGCUUAAAUUUAACACGAGAAGGACGAACAUGAGGAUCACCCAUGUAUCAUGGAGUAGAUAAUUUG”, the “apparent Kd” value under setting [1] was 0.115 µM and the “apparent Kd” value under setting [2] came out at 0.329 µM.
For “GGGCGUGAAGGAUAUACAUGAGGAUCACCCAUGUGGGAGGAGAGUGGUGAGGAGGCUGGUAGAAGGUCAGGAUG”, in that order: 0.0448 µM and 0.0368 µM.
The corresponding values for “GGAUAGGACAGAGGAUAUACGUGCUAGAGAUACUAGCAAAAUUUCCUCACAUGAGGAUCACCCAUGUAGAAGGCUGUCCGAUCG” are 0.0146 µM and 0.323 µM.
Consider “ACUGACAUGAGGAUCACCCAUGUCUUGAAUAGGUCAAAUUCACAGGAUAUGCGCUAGGACAGGGUGCAGAAGGGUGAUGCAAUG”, for which the “apparent Kd” value was determined as 0.0454 µM under setting [3] and 0.0121 µM under setting [4].
In the case of “AAAUAACUAGGAUAUCGAGGCACAGACAUGAGGAUCACCCAUGUGUGGUCUUCGUGCUUACGAGAAGGAGUACGGC”, the “apparent Kd” value is, setting by setting: under setting [1], 0.672 µM; under setting [2], 0.274 µM.
For “CAGGUAGACUGAGGAUAUACAGACCUAGUCUAUCUAGGUCAAUUCCUUACAUGAGGAUCACCCAUGUAGAAGGCAGUCUGCCUG”, in that order: 0.0187 µM and 0.0388 µM.
Consider “GUCUUUAAGGUAGGAUAUAGUAUGAUGGUUUAAUUAGAAGGAUCUCACAUGAGGAUCACCCAUGUAAUAGGAUUACCCAUGUAU”, for which the “apparent Kd” value runs as follows: under setting [1], 0.0609 µM; under setting [2], 0.0434 µM.
For “UCGCGGGAGCAGAAGGGACAGGCCUAUUGUCGUGAGGUCUGCACUUAACAUGAGGAUCACCCAUGUCAGGAUAUGCCCACGCGA”, in that order: 0.0048 µM and 0.00494 µM.
“GCUGCGCGAGGAUAUGCGGUUUGUGCUUUGGCCCGUGGCGUACAUGAGGAUCACCCAUGUAGAAGGCGUGUGGG”: the “apparent Kd” value by setting is: under setting [1], 0.0215 µM; under setting [2], 0.0217 µM.
For “CUGAAGUCAGGAUAUCGUUAAUUUAGUUGUUUGUAUUAGUUCGAGAAGGGACAUGAGGAUCACCCAUGUAAGUU”, the “apparent Kd” value runs as follows: under setting [1], 0.0336 µM; under setting [2], 0.0513 µM.
For the sequence “UUGGACGUCGUAGGAUAUGUAGGAUAUGCCUACAUGAGGAUCACCCAUGUUGACAUGGAAGAAGGACAGAAGGACGAUGUCCAU”, the “apparent Kd” value runs as follows: under setting [3], 0.108 µM; under setting [4], 0.00664 µM.
The corresponding values for “GAAACGCUUGACAUGAGGAUCACCCAUGUUAGAUUGUUAUGUCAGGAUAUAGUCUAGAAACUAGACUAGAAGGGAUAUGUUUCU” are 0.438 µM and 0.107 µM.
As to “UUAAAUCAUGUAGGAUAUGCAUGGCGAAGCUACGCAGAAGGACAUGAGGAUCACCCAUGUUCUGGCUACCGAGUUCGGUGGCAA”, the “apparent Kd” value runs as follows: under setting [1], 0.0207 µM; under setting [2], 0.0833 µM.
On to “AGCGAACAGGCUAACAUGAGGAUCACCCAUGUGGACUCAUGGUAGGAUAUCGGGAAGGAGGAAACCGAGAAGGGCCGGUGAGCG”, for which the “apparent Kd” value is, setting by setting: under setting [3], 0.15 µM; under setting [4], 0.0708 µM.
For “UUUGCAUUCCGAGGAUAUUCAUUUAAUGACUUCACAUGAGGAUCACCCAUGUGGCGAUAGCGCCGGGAGAAGGCGGUUUGCUUU”, in that order: 0.0231 µM and 0.0257 µM.
On to “GUGUAGACAGGAUAUGCUUUGAGCGUAUGAGAGUAGGCUCGACAUGAGGAUCACCCAUGUAGAAGGGUCUACAC”, for which the “apparent Kd” value was found to be 0.0124 µM under setting [1] and 0.0132 µM under setting [2].
Regarding “CUCAGCAAGGAAGGAUAUGGGUUUUCGCACAUGAGGAUCACCCAUGUCGCAGUCCCUACGGGAUCCCAGAAGGUCUAUGCGUGG”, the “apparent Kd” value was determined as 0.26 µM under setting [3] and 0.0163 µM under setting [4].
As for “GCGAAUUUGUGAGGAUAUACAUAAUUUAUAACUGUAGAAGGCACAAACCUCAAGACAUGAGGAUCACCCAUGUGGAAUUUCGCU”, the “apparent Kd” value turned out to be 0.131 µM under setting [1] and 0.192 µM under setting [2].
“ACUAGAUGCGUGAAAUAACACAUGAGGAUCACCCAUGUGACGCAGGAUAUAACCAGAUCAGAAAGUUAGAAGGGUGAGCACGCA”: the “apparent Kd” value under setting [3] amounted to 0.0608 µM and the “apparent Kd” value under setting [4] amounted to 0.0318 µM.
The corresponding values for “GGAGACCUCACAGGAUAUGCUGGACUUUGUCCAGCAGAAGGGUGGAAACAUGAGGAUCACCCAUGUAUGGUCUCCAAAUUUAAU” are 0.089 µM and 0.00874 µM.
In the case of “CCUGCACAUGAGGAUCACCCAUGUCAGGAUAUCUCGCCGUGUGGAGCAACACGGUAUAAGAGAAGGGACACGGG”, the “apparent Kd” value runs as follows: under setting [1], 0.0287 µM; under setting [2], 0.0257 µM.
Regarding “ACAUGAGGAUCACCCAUGUAGAAUGAAGAAGGUAGUUACUUGAGACUCACCCAUGUACAUAGGACUAAGGAUAUUCUAAUAAUU”, the “apparent Kd” value reads like this: under setting [3], 0.0145 µM; under setting [4], 0.0085 µM.
Turning to “GGUUGUCAUCGUCAUCCUUUCGGUACAUGAGGAUCACCCAUGUAGGAUAUGCUGCGUUCGAUGUGGCAGAAGGGCGUGUGUGUU”, the “apparent Kd” value runs as follows: under setting [1], 0.0221 µM; under setting [2], 0.0405 µM.
Regarding “AAAAAACAUGAGGAUCACCCAUGUCUUCGGACGUGAGGAUAUGUACAGACUUCGGUCUGUACAGAAGGCACGUAAA”, the “apparent Kd” value under setting [3] amounted to 0.051 µM and the “apparent Kd” value under setting [4] was 0.023 µM.
Consider “CGUUCUAGAGGAUAUACAGCUUAUGUACGGCGAUCUGGACAACAUGAGGAUCACCCAUGUAGAAGGCUAAGCAC”, for which the “apparent Kd” value under setting [1] was determined as 0.0364 µM and the “apparent Kd” value under setting [2] came to 0.069 µM.
On to “CCUCCUGGUCAGGAUAUCGGACGUUUUAUUCGACGAGAAGGGACCACAUGAGGAUCACCCAUGUGAUGAAGAAC”, for which the “apparent Kd” value came to 0.0424 µM under setting [1] and 0.182 µM under setting [2].
For “GCAGGUCGAGGAUAUACAUGAGGAUCACCCAUGUGAUUAGCAGUCCUCGGACUGCAAUGUAGAAGGUGACCUGC”, in that order: 0.148 µM and 0.501 µM.
On to “GGACGUCACAUUAACAUGAGGAUCACCCAUGUCUAUAGACAUGAGGAUAUGGAUCCUAAUUGGAUCCAGAAGGCAUGGACGUCC”, for which the “apparent Kd” value is 0.787 µM under setting [3] and 0.0463 µM under setting [4].
For “AGUUUUGUACAUGAGGAUCACCCAUGUUAAUAUGUGGUAGUCAGAAGGCAUUGAUAGAGUUUUAAUGAGGAUAUGAAUAUUCUG”, in that order: 0.0318 µM and 0.0323 µM.
Regarding “UUUUAACAUGAGGAUCACCCAUGUGAGGAUAUCGAAAUUUAUAUUUAUAUUUAUAUAACGAGAAGGCACAUUUU”, the “apparent Kd” value runs as follows: under setting [1], 0.0724 µM; under setting [2], 0.0876 µM.
The corresponding values for “UUAGAUUAUUGAGGAUAUGGAUAUUUUUAUUAACCAGAAGGCAAACUCAACAUGAGGAUCACCCAUGUAUAAAGGGUAUUAGUU” are 0.0956 µM and 0.0927 µM.
For the sequence “AUUUAGAGAGGAUAUAUAUUGUGAAACAUGAGGAUCACCCAUGUAAUAAUAUGGAUGUAAAUAGAAGGCUCAUUUA”, the “apparent Kd” value is, setting by setting: under setting [1], 0.0381 µM; under setting [2], 0.0349 µM.
Take “GUGCAUACGUGAGGAUAUGUAUUAGAUAGUGGUACAGAAGGCAUGUCUGAUGACAUGAGGAUCACCCAUGUUGGCACAAUGCGC”: the “apparent Kd” value was 0.0515 µM under setting [3] and 0.0302 µM under setting [4].
Take “UUAUGGCUAGGAUAUGCACGUGCAUGUUCAAGUCAAAGAAGACAUGAGGAUCACCCAUGUAGAAGGAGCGGUAC”: the “apparent Kd” value under setting [1] worked out at 0.0378 µM and the “apparent Kd” value under setting [2] was determined as 0.0242 µM.
For “CAGUGCUGUUGAGAGGAUAUGCGGCGACGGACAUGAGGAUCACCCAUGUUAGCGACAGCGUUGCGGCAGAAGGCUCUGCCCGCUG”, the “apparent Kd” value by setting is: under setting [3], 0.021 µM; under setting [4], 0.0137 µM.
The corresponding values for “GUGAACAUGAGGAUCACCCAUGUAGCUCACUGCCAGUGGCUACAGGAUAUAGCACCUCGAGAGUGCUAGAAGGGUGGCCUAGAA” are 0.106 µM and 0.0339 µM.
Regarding “CAAUUUAUAUCAGGAUAUACAAUACAAUUAUUAGUAGAAGGGAUUAAUACAUGAGGAUCACCCAUGUCAUGUGUCAUAAUAACC”, the “apparent Kd” value is 0.0226 µM under setting [1] and 0.0181 µM under setting [2].
For “UAUAUAUAGGCAGGAUAUACAUGAAUAUAUAUAAUAUAAUAUGAUGUAACAUGAGGAUCACCCAUGUAGAAGGGCCAAUAUAUA”, in that order: 0.0326 µM and 0.0649 µM.
For “AAUAUAAAGAGCUGGCUCAAUUUAACAUGAGGAUCACCCAUGUAGGAUAUCAGCACGAUAAGUGCUGAGAAGGACAUCCAGCUC”, in that order: 0.0167 µM and 0.036 µM.
The corresponding values for “CGGUUCUGAGGAUAUCCACCCUCAUACAUGAGGAUCACCCAUGUUCACCCUUGGGUUCCCGGAGAAGGCAGUUUUC” are 0.233 µM and 0.57 µM.
With “GUAAUUAUAUAGGAUAUCGAACUUAUUAUUUAACGAGAAGGAUGAACAUGAGGAUCACCCAUGUGGUAUCAUGG”, the “apparent Kd” value under setting [1] was 0.156 µM and the “apparent Kd” value under setting [2] was 0.19 µM.
